7 molecules from ChEMBL document CHEMBL4219029, “Impact of Target Warhead and Linkage Vector on Inducing Protein Degradation: Comparison of Bromodomain and Extra-Terminal (BET) Degraders Derived from Triazolodiazepine (JQ1) and Tetrahydroquinoline (I-BET726) BET Inhibitor Scaffolds” (J Med Chem, 2018) can be followed below.

The test system of one test is MV4-11. As to the kind of experiment: Antiproliferative activity against human MV4-11 cells after 48 hrs by CellTiter-Glo luminescent cell viability assay. In kind it is functional, cell-based. To be noted: MV4-11, 48 h. The gist of the method: (§1)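 Cells in RPMI with 10% FBS, L-glutamine, penicillin and streptomycin at 37 °C, 5% CO2. Seeded at 3 × 10^5 per mL and exposed to a range of compound concentrations or 0.05% DMSO for 48 h. Viability read by CellTiter-Glo luminescence. EC50 from curve fitting; errors reflect fit quality.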
(Cellular ATP, detected with luciferase, serves as a proxy for viable cell number.)

The next test has as its system HL-60. As to the kind of experiment: Antiproliferative activity against human HL60 cells after 48 hrs by CellTiter-Glo luminescent cell viability assay. To be noted: HL-60, 48 h. Format: functional, cell-based. The gist of the method:
as §1

The target of test [1] is T1, von Hippel-Lindau disease tumor suppressor/Bromodomain-containing protein 4 (Homo sapiens, UniProt O60885+P40337). As to the kind of experiment: Proteolysis targeting chimera activity in human HeLa cells assessed as induction of VCB-mediated delivery of BRD4 long isoform for protein degradation by proteasome by measuring drug level causing 50% cellular protein depletion incubated for 24 hrs by Western blotting method. Format: cell-based.

Test [2] deals with T1, von Hippel-Lindau disease tumor suppressor/Bromodomain-containing protein 4. As to the kind of experiment: Proteolysis targeting chimera activity in human HeLa cells assessed as induction of VCB-mediated delivery of BRD4 short isoform for protein degradation by proteasome by measuring drug level causing 50% cellular protein depletion incubated for 24 hrs by Western blotting method. Format: cell-based. (In general: Immunoblotting shows a protein as a band on a membrane.)

For test [3], the target named is Bromodomain-containing protein 4 (Homo sapiens, UniProt O60885). As to the kind of experiment: Binding affinity to N-terminal His6-tagged recombinant human Brd4 BD2 expressed in Escherichia coli BL21 (DE3) assessed as compound binary complex formation by isothermal titration calorimetry-based assay. The gist of the method: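 ITC at 25 °C, stirred, in 20 mM Bis-Tris propane, 150 mM NaCl, 1 mM TCEP, pH 7.4, with 0.2% or 3% DMSO depending on scaffold. Bromodomain titrated into PROTAC (20 μM in cell, halved for poorly soluble compounds) over 19 injections. Single-binding-site fit gave n, Kd and ΔH.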

In test [4] the target is von Hippel-Lindau disease tumor suppressor/Bromodomain-containing protein 4/Elongin-B/Elongin-C (Homo sapiens, UniProt O60885+P40337+Q15369+Q15370). As to the kind of experiment: Induction of interaction of N-terminal His6-tagged recombinant human VHL (54 to 213 residues)/elongin C (17 to 112 residues)/elongin B (1 to 104 residues) co-expressed in Escherichia coli BL21 (DE3) with recombinant human Brd4 BD2 assessed as VCB/BRD4/compound ternary complex formation by isothermal titration calorimetry-based assay. For orientation: Isothermal titration calorimetry measures the heat released or taken up as one component is titrated into another.

In test [5] the target is Von Hippel-Lindau disease tumor suppressor/Elongin B/Elongin C (Homo sapiens, UniProt P40337). As to the kind of experiment: Binding affinity to N-terminal His6-tagged recombinant human VHL (54 to 213 residues)/elongin C (17 to 112 residues)/elongin B (1 to 104 residues) expressed in Escherichia coli BL21 (DE3) assessed as compound binary complex formation by isothermal titration calorimetry-based assay.

The target in test [6] is T2, von Hippel-Lindau disease tumor suppressor/Bromodomain-containing protein 3/Elongin-B/Elongin-C (Homo sapiens, UniProt Q15059+P40337+Q15370+Q15369). As to the kind of experiment: Proteolysis targeting chimera activity in human HeLa cells assessed as induction of VCB-mediated delivery of BRD3 for protein degradation by proteasome by measuring drug level causing 50% cellular protein depletion incubated for 24 hrs by Western blotting method. Format: cell-based.

For test [7], the target named is von Hippel-Lindau disease tumor suppressor/Bromodomain-containing protein 2/Elongin-B/Elongin-C (Homo sapiens, UniProt P25440+P40337+Q15369+Q15370). As to the kind of experiment: Induction of interaction of N-terminal His6-tagged recombinant human VHL (54 to 213 residues)/elongin C (17 to 112 residues)/elongin B (1 to 104 residues) co-expressed in Escherichia coli BL21 (DE3) with recombinant human Brd2 BD1 assessed as VCB/BRD2/compound ternary complex formation by isothermal titration calorimetry-based assay.

The target of test [8] is T1, von Hippel-Lindau disease tumor suppressor/Bromodomain-containing protein 4. As to the kind of experiment: Proteolysis targeting chimera activity in human HeLa cells assessed as induction of VCB-mediated delivery of BRD4 short isoform for protein degradation by proteasome at 1 to 10 uM incubated for 24 hrs by Western blotting method. Format: cell-based. The gist of the method: (§2)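 HeLa cells seeded at 3 × 10^5 per well and treated the next day for 24 h. Lysed in RIPA buffer with protease inhibitors, Benzonase and 0.5 mM MgCl2, then immunoblotted. Bands normalized to β-actin and quantified against DMSO control. Dmax is the largest depletion across concentrations. Two biological replicates.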

For test [9] the target is unchanged. As to the kind of experiment: Proteolysis targeting chimera activity in human HeLa cells assessed as induction of VCB-mediated delivery of BRD4 short isoform for protein degradation by proteasome at 1 to 10 uM incubated for 6 hrs by Western blotting method. In kind it is cell-based. The gist of the method: (§3)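 HeLa cells seeded at 3 × 10^5 per well and treated the next day for 6 h. RIPA lysates (protease inhibitors, Benzonase, 0.5 mM MgCl2) immunoblotted. Band intensities normalized to β-actin and expressed relative to DMSO vehicle.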

In test [10] the target is T2, von Hippel-Lindau disease tumor suppressor/Bromodomain-containing protein 3/Elongin-B/Elongin-C. As to the kind of experiment: Proteolysis targeting chimera activity in human HeLa cells assessed as induction of VCB-mediated delivery of BRD3 for protein degradation by proteasome at 1 to 10 uM incubated for 24 hrs by Western blotting method. Format: cell-based. The gist of the method:
as §2

Test [11] shares this target. As to the kind of experiment: Proteolysis targeting chimera activity in human HeLa cells assessed as induction of VCB-mediated delivery of BRD3 for protein degradation by proteasome at 1 to 10 uM incubated for 6 hrs by Western blotting method. Format: cell-based. The gist of the method: as §3
Test [12] addresses T3, von Hippel-Lindau disease tumor suppressor/Bromodomain-containing protein 2/Elongin-B/Elongin-C (Homo sapiens) (UniProt P25440+P40337+Q15370+Q15369). As to the kind of experiment: Proteolysis targeting chimera activity in human HeLa cells assessed as induction of VCB-mediated delivery of BRD2 for protein degradation by proteasome at 1 to 10 uM incubated for 6 hrs by Western blotting method. Format: cell-based. The gist of the method: as §3

Test [13] has as its target T1, von Hippel-Lindau disease tumor suppressor/Bromodomain-containing protein 4. As to the kind of experiment: Proteolysis targeting chimera activity in human HeLa cells assessed as induction of VCB-mediated delivery of BRD4 long isoform for protein degradation by proteasome at 1 to 10 uM incubated for 24 hrs by Western blotting method. Format: cell-based. The gist of the method:
as §2

Test [14] shares this target. As to the kind of experiment: Proteolysis targeting chimera activity in human HeLa cells assessed as induction of VCB-mediated delivery of BRD4 long isoform for protein degradation by proteasome at 1 to 10 uM incubated for 6 hrs by Western blotting method. Format: cell-based. The gist of the method: as §3
The target of test [15] is T3, von Hippel-Lindau disease tumor suppressor/Bromodomain-containing protein 2/Elongin-B/Elongin-C (Homo sapiens). As to the kind of experiment: Proteolysis targeting chimera activity in human HeLa cells assessed as induction of VCB-mediated delivery of BRD2 for protein degradation by proteasome at 1 to 10 uM incubated for 24 hrs by Western blotting method. Format: cell-based. The gist of the method: as §2

Activity calls are given as the source filed them. The rule behind the calls is not given here.

The term EC50 denotes the concentration that produces a half-maximal response. Lower therefore signals an effect from little substance. In general, Kd refers to the free concentration of one partner at which half of the binding sites on the other are occupied at equilibrium, for simple one-to-one binding.

`Cc1ncsc1-c1ccc(CNC(=O)[C@@H]2C[C@@H](O)CN2C(=O)[C@@H](NC(=O)COCCOCCOCCNC(=O)C[C@@H]2N=C(c3ccc(Cl)cc3)c3c(sc(C)c3C)-n3c(C)nnc32)C(C)(C)C)cc1` had an EC50 with MV4-11 of 26.9 nM. Also, in the test with HL-60, the response was half-maximal at 219 nM (EC50) and the Emax amounted to 92%.
As for `CC(=O)N1c2ccc(-c3ccc(C(=O)NCCOCCOCC(=O)N[C@H](C(=O)N4C[C@H](O)C[C@H]4C(=O)NCc4ccc(-c5scnc5C)cc4)C(C)(C)C)cc3)cc2[C@H](Nc2ccc(Cl)cc2)C[C@@H]1C`, the EC50 with MV4-11 was 575 nM; in the test with HL-60, 676 nM. For the same molecule, the Emax in the test with MV4-11 amounted to 88.1%; in the test on HL-60, 96.6%. The pDC50 in test [1] is given as 6.7; in test [2], 6.9; in test [6] it was 6.8. Also, the dissociation constant Kd in test [3] was found to be 3 nM; in [4], 781 nM; in test [5], 116 nM.
For the molecule `Cc1ncsc1-c1ccc(CNC(=O)[C@@H]2C[C@@H](O)CN2C(=O)[C@@H](NC(=O)COCCOCCNC(=O)C[C@@H]2N=C(c3ccc(Cl)cc3)c3c(sc(C)c3C)-n3c(C)nnc32)C(C)(C)C)cc1`, the figures for the EC50 in the test on MV4-11 and with HL-60 were 178 nM and 1450 nM, respectively. Also, the Emax in the test on MV4-11 and in the test on HL-60 was 91.4% each time. Besides, the Kd in test [3] was found to be 17 nM; in test [4], 26 nM.
Consider `Cc1ncsc1-c1ccc(CNC(=O)[C@@H]2C[C@@H](O)CN2C(=O)[C@@H](NC(=O)COCCOCCOCCOCCNC(=O)C[C@@H]2N=C(c3ccc(Cl)cc3)c3c(sc(C)c3C)-n3c(C)nnc32)C(C)(C)C)cc1`, for which the Emax is 95.2% in the test with MV4-11 and 91.7% with HL-60. Moreover, in test [2], the pDC50 is on record as 8.4. The Kd in test [3] was found to be 27 nM; in test [4], 15 nM. For the same molecule, in the test with HL-60, a half-maximal effect (EC50) was put at 1260 nM.
In the case of `CC(=O)N1c2ccc(-c3ccc(C(=O)NCCOCCOCCOCCOCC(=O)N[C@H](C(=O)N4C[C@H](O)C[C@H]4C(=O)NCc4ccc(-c5scnc5C)cc4)C(C)(C)C)cc3)cc2[C@H](Nc2ccc(Cl)cc2)C[C@@H]1C`, the Kd in [7] was 330 nM; in test [3], 8 nM; in test [4], 183 nM; in test [5] it was 109 nM. Moreover, the result in test [8], in test [9], in [10], in test [11], in [12] and in [13] was inactive. In addition, the outcome in [14] and in test [15] was inactive. Besides, the concentration giving a half-maximal response (EC50) with MV4-11 was 83.2 nM; in the test on HL-60, 427 nM. In addition, the Emax was 96.4% with MV4-11 and 98.3% with HL-60. In addition, the Activity result in [1], in test [2] and in test [6] was “Dose-dependent effect” throughout. Besides, the results for the pDC50 in [1], in test [2] and in test [6] were 7.5, 8.1 and 7.7, respectively.
Molecule `Cc1sc2c(c1C)C(c1ccc(Cl)cc1)=N[C@@H](CC(=O)Nc1ccc(OCCOCCOCCOCCNc3cccc4c3C(=O)N(C3CCC(=O)NC3=O)C4=O)cc1)c1nnc(C)n1-2` (stereo not given in full) registered an Emax in the test with HL-60 of 88%.
Consider `CC(=O)N1c2ccc(-c3ccc(C(=O)O)cc3)cc2[C@H](Nc2ccc(Cl)cc2)C[C@@H]1C`, for which the Emax in the test with MV4-11 stood at 73.3%; in the test on HL-60 it was 82.4%.
